For data set [1], the target named is Voltage-gated inwardly rectifying potassium channel KCNH2 (Homo sapiens, UniProt Q12809). In words: Displacement of dofetilide from human ERG.
Data set [2] can be described thus: Half life in mouse liver microsomes. The data set is classed as ADME, Microsome. (In general: Liver microsomes are a subcellular fraction often used to study metabolism.)
A short description of data set [3]: Tmax in BALB/c nude mouse at 50 mg/kg, po. The data set is classed as ADME, organism-based. Also on record: dose 50 mg/kg, route oral. The following applies: in vivo. In outline: (§1)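 Single oral dose by gavage as suspension in 0.5% methylcellulose/0.1% Tween 80 (mouse, rat, monkey) or in gelatin capsules (dog). Serial blood samples taken from 0 to 24 h into K3EDTA tubes; plasma stored at −70 °C until analysis. Parameters derived by noncompartmental methods. Rat, dog and monkey n = 3; mouse values estimated from mean concentration-time data, n = 3 mice per time point.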

Data set [4] relates to HL-60. In words: Antiproliferative activity against human HL60 cells expressing FLT3 after 48 hrs by luciferase reporter gene assay. The data set is classed as functional. The settings on record: HL-60, 48 h. A general note: A reporter such as luciferase makes a cellular process visible.
Data set [5] addresses Cyclin-dependent kinase 2 (Homo sapiens, UniProt P24941). In words: Inhibition of recombinant CDK2 using RbING as substrate after 2 hrs by luminometric assay.
Data set [6] is described as follows: Half life in rat liver microsomes at 5 uM. The data set is classed as ADME, Microsome. In outline: (§2)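 Compound at 5 μM with human, mouse or dog microsomes at 0.87 mg/mL, or rat and monkey microsomes at 1 mg/mL, in 50 mM potassium phosphate pH 7.4 with NADPH regenerating system at 37 °C.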
Data set [7] can be described thus: Half life in human liver microsomes at 5 uM. It is filed as ADME, Microsome. In short, it runs like this:
as §2

The nature of data set [8]: Plasma protein binding in dog at 1000 ng/mL by equilibrium dialysis. The data set is classed as ADME, cell-free, Canis lupus familiaris. The settings on record: read-out: PPB (converted). In short, it runs like this:
(§3)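 Equilibrium dialysis of plasma (mouse, rat, dog, monkey, human) spiked to 1000 ng/mL final against PBS, 4 h at 37 °C; buffer side extracted with MTBE in triplicate and analyzed by LC-MS/MS.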
(In general: In equilibrium dialysis only unbound substance equilibrates across the membrane.)

The target in data set [9] is hERG (Homo sapiens, UniProt Q12809). In words: Displacement of dofetilide from human ERG at 10 uM. The settings on record: probe dofetilide.
Chain of hERG (Q12809 whole entry): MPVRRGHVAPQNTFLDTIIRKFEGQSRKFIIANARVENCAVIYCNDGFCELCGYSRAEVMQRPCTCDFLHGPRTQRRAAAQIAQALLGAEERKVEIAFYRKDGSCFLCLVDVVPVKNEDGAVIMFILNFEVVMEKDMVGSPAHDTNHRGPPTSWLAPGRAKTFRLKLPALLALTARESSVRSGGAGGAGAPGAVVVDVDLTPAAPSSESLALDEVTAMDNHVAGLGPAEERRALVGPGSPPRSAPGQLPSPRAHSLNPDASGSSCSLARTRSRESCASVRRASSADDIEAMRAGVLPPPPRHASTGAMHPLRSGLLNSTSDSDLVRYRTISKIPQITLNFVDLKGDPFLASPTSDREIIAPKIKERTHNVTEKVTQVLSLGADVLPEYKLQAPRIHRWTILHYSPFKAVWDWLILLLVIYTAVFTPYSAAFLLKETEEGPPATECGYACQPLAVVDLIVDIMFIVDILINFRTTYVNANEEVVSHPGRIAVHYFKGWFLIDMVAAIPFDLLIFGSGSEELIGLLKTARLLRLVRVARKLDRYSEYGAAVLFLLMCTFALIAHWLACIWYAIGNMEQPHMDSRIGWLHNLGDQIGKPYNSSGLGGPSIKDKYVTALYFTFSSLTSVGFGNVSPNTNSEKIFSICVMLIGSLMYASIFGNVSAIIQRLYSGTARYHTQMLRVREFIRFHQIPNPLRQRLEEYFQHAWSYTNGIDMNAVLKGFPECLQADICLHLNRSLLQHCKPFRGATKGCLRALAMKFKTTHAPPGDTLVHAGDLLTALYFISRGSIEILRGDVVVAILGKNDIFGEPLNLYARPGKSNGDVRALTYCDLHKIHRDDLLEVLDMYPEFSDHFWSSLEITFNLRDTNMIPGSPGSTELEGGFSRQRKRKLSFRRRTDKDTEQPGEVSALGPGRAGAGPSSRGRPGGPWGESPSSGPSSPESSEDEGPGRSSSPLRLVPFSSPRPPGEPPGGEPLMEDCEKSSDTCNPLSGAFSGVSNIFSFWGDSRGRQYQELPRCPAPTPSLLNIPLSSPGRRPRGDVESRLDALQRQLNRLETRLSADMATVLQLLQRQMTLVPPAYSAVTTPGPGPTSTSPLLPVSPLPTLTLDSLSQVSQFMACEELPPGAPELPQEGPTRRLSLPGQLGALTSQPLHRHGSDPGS
Data set [10] has as its target Macrophage colony-stimulating factor 1 receptor (Homo sapiens, UniProt P07333). In words: Inhibition of c-fms.
The target of data set [11] is T1, Receptor-type tyrosine-protein kinase FLT3 (Homo sapiens, UniProt P36888).
T1 sequence (P36888 whole entry): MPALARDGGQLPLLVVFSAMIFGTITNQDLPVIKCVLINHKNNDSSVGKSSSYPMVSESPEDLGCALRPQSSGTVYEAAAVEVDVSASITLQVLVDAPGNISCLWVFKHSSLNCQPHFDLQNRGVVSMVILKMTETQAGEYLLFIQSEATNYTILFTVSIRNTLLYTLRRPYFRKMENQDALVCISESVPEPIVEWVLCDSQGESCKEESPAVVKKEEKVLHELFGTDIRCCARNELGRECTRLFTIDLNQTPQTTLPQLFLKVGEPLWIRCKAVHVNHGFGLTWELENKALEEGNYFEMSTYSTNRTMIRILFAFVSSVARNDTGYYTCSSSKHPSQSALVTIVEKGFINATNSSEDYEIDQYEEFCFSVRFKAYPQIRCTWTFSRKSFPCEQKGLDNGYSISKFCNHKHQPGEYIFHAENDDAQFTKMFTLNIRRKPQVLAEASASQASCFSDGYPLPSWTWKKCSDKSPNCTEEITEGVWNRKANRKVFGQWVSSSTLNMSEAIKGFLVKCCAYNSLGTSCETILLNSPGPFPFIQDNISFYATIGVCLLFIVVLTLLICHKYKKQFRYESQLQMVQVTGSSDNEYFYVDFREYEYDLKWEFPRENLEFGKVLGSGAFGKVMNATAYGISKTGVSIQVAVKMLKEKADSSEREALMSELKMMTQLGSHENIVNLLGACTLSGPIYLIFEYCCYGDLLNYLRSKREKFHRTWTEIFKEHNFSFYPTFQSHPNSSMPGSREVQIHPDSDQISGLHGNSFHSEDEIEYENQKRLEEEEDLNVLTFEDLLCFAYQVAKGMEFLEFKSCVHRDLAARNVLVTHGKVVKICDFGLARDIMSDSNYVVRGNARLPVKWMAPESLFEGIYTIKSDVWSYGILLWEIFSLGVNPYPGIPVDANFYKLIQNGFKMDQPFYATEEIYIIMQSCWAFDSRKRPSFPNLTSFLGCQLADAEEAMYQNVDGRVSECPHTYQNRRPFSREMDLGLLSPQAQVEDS
In words: Inhibition of recombinant FLT3 using poly(Glu,Tyr) as substrate after 2 hrs by luminometric assay.

In data set [12] the target is Non-receptor tyrosine-protein kinase TYK2 (Homo sapiens, UniProt P29597). In words: Inhibition of TYK2.
Chain of Non-receptor tyrosine-protein kinase TYK2 (P29597 whole entry): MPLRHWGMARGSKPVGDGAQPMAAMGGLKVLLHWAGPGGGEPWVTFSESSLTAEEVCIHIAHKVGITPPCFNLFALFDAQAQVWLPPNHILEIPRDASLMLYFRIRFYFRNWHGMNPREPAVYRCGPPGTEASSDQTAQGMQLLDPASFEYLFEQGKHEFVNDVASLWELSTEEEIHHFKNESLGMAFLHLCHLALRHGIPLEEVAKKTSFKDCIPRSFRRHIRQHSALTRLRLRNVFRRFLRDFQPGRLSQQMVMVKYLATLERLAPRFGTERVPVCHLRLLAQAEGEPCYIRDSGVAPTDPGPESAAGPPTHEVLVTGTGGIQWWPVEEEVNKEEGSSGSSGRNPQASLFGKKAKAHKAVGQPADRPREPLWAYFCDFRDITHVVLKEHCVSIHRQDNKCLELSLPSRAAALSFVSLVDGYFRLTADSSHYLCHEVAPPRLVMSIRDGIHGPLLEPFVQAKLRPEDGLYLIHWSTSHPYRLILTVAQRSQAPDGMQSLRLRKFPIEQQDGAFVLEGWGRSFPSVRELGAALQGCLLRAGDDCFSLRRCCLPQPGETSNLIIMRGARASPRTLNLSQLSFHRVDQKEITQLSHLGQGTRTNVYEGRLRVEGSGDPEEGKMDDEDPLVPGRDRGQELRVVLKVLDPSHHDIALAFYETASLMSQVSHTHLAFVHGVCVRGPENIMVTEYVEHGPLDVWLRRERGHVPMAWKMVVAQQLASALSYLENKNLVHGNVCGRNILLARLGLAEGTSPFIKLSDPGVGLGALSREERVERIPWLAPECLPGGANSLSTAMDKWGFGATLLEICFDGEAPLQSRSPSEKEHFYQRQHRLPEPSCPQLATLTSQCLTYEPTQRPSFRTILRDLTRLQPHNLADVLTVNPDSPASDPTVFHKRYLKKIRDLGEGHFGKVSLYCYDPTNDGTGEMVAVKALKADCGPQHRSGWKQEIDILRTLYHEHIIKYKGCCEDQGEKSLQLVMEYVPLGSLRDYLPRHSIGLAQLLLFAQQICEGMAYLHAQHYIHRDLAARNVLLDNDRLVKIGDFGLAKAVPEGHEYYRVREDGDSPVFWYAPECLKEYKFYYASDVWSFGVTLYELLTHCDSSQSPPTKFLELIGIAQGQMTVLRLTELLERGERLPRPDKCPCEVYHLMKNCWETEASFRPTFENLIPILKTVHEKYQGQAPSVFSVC
Data set [13] can be described thus: Kinetic solubility in PBS buffer at pH 7. The settings on record: read-out: Kinetic_solubility. The data set is classed as physicochemical.
Data set [14] is described as follows: AUC (0 to infinity) in beagle dog at 5 mg/kg, po. It is filed as ADME, organism-based, Canis lupus familiaris. The arrangement: time infinity, dose 5 mg/kg, route oral. The settings on record: plasma. In outline:
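Single oral gavage at 50 (mouse, rat), 5 (dog) or 20 (monkey) mg/kg; rodents and monkeys received suspensions in 0.5% methylcellulose/0.1% Tween 80, dogs gelatin capsules. Serial blood taken 0–24 h into K3EDTA, plasma stored at −70 °C. Parameters estimated by noncompartmental analysis, n = 3 per species (mouse values from mean concentration–time data, 3 mice per time point).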

Data set [15] can be described thus: Terminal half life in BALB/c nude mouse at 50 mg/kg, po. The following applies: in vivo, read-out: beta t1/2 (converted). The data set is classed as ADME, organism-based. Also on record: dose 50 mg/kg, route oral. In outline: as §1
Data set [16] has as its target Cytochrome P450 2D6 (Homo sapiens, UniProt P10635). In words: Inhibition of CYP2D6 in human liver microsomes using dextromethorphan as substrate by fluorescence detection assay. It is filed as ADME, Microsome. In short, it runs like this:
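Seven-point concentration series (0.001, 0.01, 0.1, 1.0, 5, 10 and 25 μM) incubated with human liver microsomes. IC50 is the concentration giving 50% inhibition, calculated from the decrease in metabolite formation relative to vehicle control.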

Data set [17] in a line: Half life in mouse liver microsomes at 5 uM. The data set is classed as ADME, Microsome. In short, it runs like this: as §2
Data set [18] has as its target T2, Cytochrome P450 3A4 (Homo sapiens, UniProt P08684). In words: Inhibition of CYP3A4 in human liver microsomes using testosterone as substrate by LC-MS/MS analysis. The data set is classed as ADME, Microsome.
The target of data set [19] is T2, Cytochrome P450 3A4. In words: Induction of CYP3A4 in human liver microsomes. The data set is classed as ADME, Microsome.
A short description of data set [20]: Efflux ratio of apparent permeability across human Caco2 cells at 10 uM after 120 mins by LC-MS/MS analysis. The data set is classed as ADME, cell-based. The following applies: Caco-2. In outline: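 Caco-2 monolayers (passage 40–60) seeded at 1 × 10⁵ cells/cm², used on day 20; HBSS pH 7.4 with 25 mM HEPES and 4.45 mM glucose, 37 °C, 5% CO₂; 10 μM final (1% DMSO) dosed apical or basolateral, 120 min; both compartments quantified by LC-MS/MS; duplicate; reference compounds as controls; monolayer integrity by lucifer yellow permeation.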

The nature of data set [21]: Plasma protein binding in rat at 1000 ng/mL by equilibrium dialysis. The following applies: read-out: PPB (converted). The data set is classed as ADME, cell-free. In outline: as §3

T2 sequence (P08684 whole entry): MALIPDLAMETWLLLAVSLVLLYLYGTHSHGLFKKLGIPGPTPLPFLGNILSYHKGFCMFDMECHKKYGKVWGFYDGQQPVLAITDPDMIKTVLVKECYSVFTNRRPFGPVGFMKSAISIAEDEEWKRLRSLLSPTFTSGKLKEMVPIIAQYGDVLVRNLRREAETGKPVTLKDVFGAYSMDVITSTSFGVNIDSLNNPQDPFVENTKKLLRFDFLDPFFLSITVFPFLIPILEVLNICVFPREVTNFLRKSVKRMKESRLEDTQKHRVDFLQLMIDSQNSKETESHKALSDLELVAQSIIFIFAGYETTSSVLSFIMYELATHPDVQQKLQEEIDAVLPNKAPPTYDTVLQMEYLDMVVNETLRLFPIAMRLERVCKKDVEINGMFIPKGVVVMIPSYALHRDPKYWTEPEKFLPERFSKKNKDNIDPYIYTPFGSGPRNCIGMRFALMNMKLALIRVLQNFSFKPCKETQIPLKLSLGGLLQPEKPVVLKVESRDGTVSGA
Chain of Cytochrome P450 2D6 (P10635 whole entry): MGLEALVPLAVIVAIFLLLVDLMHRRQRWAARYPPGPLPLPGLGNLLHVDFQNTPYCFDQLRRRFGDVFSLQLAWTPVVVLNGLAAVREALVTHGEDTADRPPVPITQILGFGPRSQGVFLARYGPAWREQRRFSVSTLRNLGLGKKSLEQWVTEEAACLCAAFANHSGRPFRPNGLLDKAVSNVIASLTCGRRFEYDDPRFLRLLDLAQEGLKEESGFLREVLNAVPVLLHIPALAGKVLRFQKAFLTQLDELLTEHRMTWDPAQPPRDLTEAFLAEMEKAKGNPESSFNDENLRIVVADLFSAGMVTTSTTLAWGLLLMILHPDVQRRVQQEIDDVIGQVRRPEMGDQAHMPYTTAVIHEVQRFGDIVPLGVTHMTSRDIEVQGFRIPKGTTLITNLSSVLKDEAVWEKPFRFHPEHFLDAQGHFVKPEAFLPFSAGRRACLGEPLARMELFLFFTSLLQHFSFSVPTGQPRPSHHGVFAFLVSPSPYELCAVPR
Chain of Macrophage colony-stimulating factor 1 receptor (P07333 whole entry): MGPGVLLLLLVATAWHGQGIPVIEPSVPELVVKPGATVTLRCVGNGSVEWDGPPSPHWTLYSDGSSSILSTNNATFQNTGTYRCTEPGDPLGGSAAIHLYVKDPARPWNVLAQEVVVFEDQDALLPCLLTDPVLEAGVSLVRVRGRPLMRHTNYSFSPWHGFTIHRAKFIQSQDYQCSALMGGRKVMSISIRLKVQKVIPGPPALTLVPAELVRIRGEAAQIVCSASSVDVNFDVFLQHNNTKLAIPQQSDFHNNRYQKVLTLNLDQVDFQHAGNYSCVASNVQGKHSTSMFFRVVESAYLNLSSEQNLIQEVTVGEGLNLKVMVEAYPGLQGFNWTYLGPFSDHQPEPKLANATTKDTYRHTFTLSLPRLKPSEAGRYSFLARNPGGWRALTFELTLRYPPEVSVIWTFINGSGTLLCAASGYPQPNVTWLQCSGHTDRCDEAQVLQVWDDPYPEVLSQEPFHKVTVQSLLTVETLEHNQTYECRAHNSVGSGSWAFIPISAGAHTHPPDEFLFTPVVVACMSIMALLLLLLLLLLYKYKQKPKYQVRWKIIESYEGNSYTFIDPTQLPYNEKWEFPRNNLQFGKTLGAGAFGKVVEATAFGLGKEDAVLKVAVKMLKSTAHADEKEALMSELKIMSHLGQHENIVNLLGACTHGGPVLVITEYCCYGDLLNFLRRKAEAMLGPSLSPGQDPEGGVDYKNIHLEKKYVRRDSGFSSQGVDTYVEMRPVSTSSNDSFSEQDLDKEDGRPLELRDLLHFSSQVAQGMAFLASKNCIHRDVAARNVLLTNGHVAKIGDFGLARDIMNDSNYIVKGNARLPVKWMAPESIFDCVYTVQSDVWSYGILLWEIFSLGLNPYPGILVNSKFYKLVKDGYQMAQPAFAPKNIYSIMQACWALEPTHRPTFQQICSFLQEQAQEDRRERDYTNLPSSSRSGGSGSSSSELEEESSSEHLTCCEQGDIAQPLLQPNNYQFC

Take `C1=C2COC/C=C/COCc3cc(ccc3OCCN3CCCC3)Nc3nccc(n3)C(=C1)O2` (mixture of isomers) [CT-1578]: the IC50 is greater than 10000 nM in data set [1]; 7000 nM in data set [5]; 69 nM in [10]; 60 nM in data set [11]; 230 nM in [12]; greater than 10000 nM in data set [16]. This molecule registered an IC50 in [18] greater than 10000 nM. In addition, the half-life in [2] is 27 min; in data set [15], 48 min. Further, the Tmax in data set [3] amounted to 30 min. In [4], this molecule returned a GI50 of 850 nM. Besides, the half-life at 5 µM in [6], in [7] and in data set [17] was greater than 60 min in each case. Moreover, the fraction unbound at 1000 ng/mL in data set [8] and in [21] was 0.127 each time. Also, in data set [9], testing at 10 µM gave an inhibition of 14%. The solubility kinetic in [13] is greater than 250 µg/mL. For the same molecule, the AUC(0-inf) in [14] came to 96 ng·h/mL. The Activity entry in data set [19] is “Not Active”. The efflux ratio at 2 h, 10 µM in [20] was determined as 1.1.

A word on the IC50: it is the point on the concentration scale where inhibition reaches its midpoint. Broadly, the Tmax is the time from dosing to the highest level. One may read the GI50 as the concentration that inhibits growth by half. Broadly, the inhibition is how much of the control response was suppressed. The term AUC(0-inf) denotes total exposure, with the tail of the curve extrapolated. Lower therefore signals low exposure. As usually defined, the efflux ratio is a quotient of directional permeabilities that is used to spot active efflux.

The values above are taken from ChEMBL document CHEMBL2034857, “Discovery of the macrocycle (9E)-15-(2-(pyrrolidin-1-yl)ethoxy)-7,12,25-trioxa-19,21,24-triaza-tetracyclo[18.3.1.1(2,5).1(14,18)]hexacosa-1(24),2,4,9,14(26),15,17,20,22-nonaene (SB1578), a potent inhibitor of janus kinase 2/fms-like tyrosine kinase-3 (JAK2/FLT3) for the treatment of rheumatoid …” (J Med Chem, 2012).
